Reference: ChEMBL document CHEMBL3102754, “3D-QSAR study of adamantyl N-benzylbenzamides as melanogenesis inhibitors” (Bioorg Med Chem Lett, 2014)

Each compound was assayed on B16 (assay: Antimelanogenic activity in mouse B16 cells after 4 days by spectrophotometry). Details: B16, 96 h.
Format: functional, cell-based
Summary of the method: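 Cells seeded at 2 × 10^5 cells/mL and treated in triplicate, with medium changed daily. After 4 d of culture, cells lysed in 1 N NaOH and crude extract transferred for melanin content reading.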

Going from `COc1ccccc1CNC(=O)c1cc(C23CC4CC(CC(C4)C2)C3)c(O)cc1O` to `COc1ccc(CNC(=O)c2cc(C34CC5CC(CC(C5)C3)C4)c(O)cc2O)c(OC)c1`, the IC50 rises from 2.31 µM to 3.69 µM (1.6-fold). The first is the more potent here.

Going from `COc1cc(OC)c(C23CC4CC(CC(C4)C2)C3)cc1C(=O)NCCc1ccc(O)cc1` to `COc1cc(O)c(C(=O)NCCc2ccc(O)cc2)cc1C12CC3CC(CC(C3)C1)C2`, the IC50 rises from 1.2 µM to 1.92 µM (1.6-fold). The first is the more potent here.

`COc1ccc(C(=O)NCc2ccc(O)c(O)c2)cc1C12CC3CC(CC(C3)C1)C2` and `COc1ccc(C(=O)NCCc2ccc(O)c(O)c2)cc1C12CC3CC(CC(C3)C1)C2` are within 1.5-fold of each other in IC50: 2.23 µM for the first, 2.33 µM for the second.

`COc1cc(CNC(=O)c2cc(C34CC5CC(CC(C5)C3)C4)c(O)cc2O)cc(OC)c1OC` and `COc1ccc(CNC(=O)c2cc(C34CC5CC(CC(C5)C3)C4)c(O)cc2O)cc1OC` are within 1.5-fold of each other in IC50: 2.94 µM for the first, 3.81 µM for the second.

`COc1cc(CNC(=O)c2ccc(O)c(C34CC5CC(CC(C5)C3)C4)c2)cc(OC)c1` and `COc1cc(CNC(=O)c2ccc(OC)c(C34CC5CC(CC(C5)C3)C4)c2)cc(OC)c1` are within 1.5-fold of each other in IC50: 4.44 µM for the first, 5.02 µM for the second.

Going from `O=C(NCc1ccc(O)c(O)c1)c1cc(C23CC4CC(CC(C4)C2)C3)c(O)cc1O` to `O=C(NCCc1ccc(O)c(O)c1)c1cc(C23CC4CC(CC(C4)C2)C3)c(O)cc1O`, the IC50 rises from 2.5 µM to 4.33 µM (1.7-fold).

First: COc1ccc(C(=O)NCCc2ccc(O)cc2)c(O)c1
Second: COc1ccc(C(=O)NCCc2ccc(O)cc2)c(OC)c1
The IC50 of the first is 5.4-fold lower: 5 µM for the first, 27 µM for the second. The first is the more potent here.

`O=C(NCCc1ccc(O)c(O)c1)c1ccc(O)cc1` and `O=C(NCc1ccc(O)c(O)c1)c1ccc(O)cc1` are within 1.5-fold of each other in IC50: 75 µM for the first, 55 µM for the second.

Compared with `COc1ccc(CCNC(=O)c2cc(C34CC5CC(CC(C5)C3)C4)c(O)cc2O)cc1OC`, `COc1cc(O)c(C(=O)NCCc2ccc(O)c(O)c2)cc1C12CC3CC(CC(C3)C1)C2` is 3.3-fold lower in IC50: 4.08 µM for the first, 1.25 µM for the second.

Compared with `COc1ccc(OC)c(CNC(=O)c2ccc(O)c(C34CC5CC(CC(C5)C3)C4)c2)c1`, `COc1ccc(OC)c(CNC(=O)c2ccc(OC)c(C34CC5CC(CC(C5)C3)C4)c2)c1` is 1.7-fold lower in IC50: 5.41 µM for the first, 3.14 µM for the second. The second is the more potent here.

Going from `COc1cc(CNC(=O)c2cc(C34CC5CC(CC(C5)C3)C4)c(O)cc2O)cc(OC)c1` to `COc1ccc(OC)c(CNC(=O)c2cc(C34CC5CC(CC(C5)C3)C4)c(O)cc2O)c1`, the IC50 rises from 2.57 µM to 4.1 µM (1.6-fold).

`COc1ccc(C(=O)NCCc2ccc(O)c(O)c2)c(OC)c1` and `COc1ccc(C(=O)NCc2ccc(O)c(O)c2)c(OC)c1` are within 1.5-fold of each other in IC50: 11 µM for the first, 8.99 µM for the second.

`COc1ccc(C(=O)NCc2ccc(O)c(O)c2)c(O)c1` and `O=C(NCc1ccc(O)c(O)c1)c1ccc(O)cc1O` are the same in IC50: 8 µM for the first, 8 µM for the second.

`COc1ccc(C(=O)NCCc2ccc(O)cc2)cc1C12CC3CC(CC(C3)C1)C2` and `COc1ccc(CCNC(=O)c2ccc(OC)c(C34CC5CC(CC(C5)C3)C4)c2)cc1OC` are within 1.5-fold of each other in IC50: 3.41 µM for the first, 4.5 µM for the second.

`COc1ccc(CNC(=O)c2ccc(O)c(C34CC5CC(CC(C5)C3)C4)c2)cc1OC` and `COc1ccc(CNC(=O)c2ccc(OC)c(C34CC5CC(CC(C5)C3)C4)c2)cc1OC` are within 1.5-fold of each other in IC50: 3.86 µM for the first, 5 µM for the second.

`O=C(NCc1ccc(O)c(O)c1)c1ccc(O)c(C23CC4CC(CC(C4)C2)C3)c1` and `O=C(NCCc1ccc(O)c(O)c1)c1ccc(O)c(C23CC4CC(CC(C4)C2)C3)c1` are within 1.5-fold of each other in IC50: 2.57 µM for the first, 2.09 µM for the second.

First: O=C(NCc1cc(O)ccc1O)c1ccc(O)cc1O
Second: O=C(NCc1cc(O)ccc1O)c1cc(C23CC4CC(CC(C4)C2)C3)c(O)cc1O
The IC50 of the first is 33-fold higher: 24.2 µM for the first, 0.729 µM for the second. The second is the more potent here.

`O=C(NCCc1ccc(O)cc1)c1cc(C23CC4CC(CC(C4)C2)C3)c(O)cc1O` and `O=C(NCc1ccc(O)cc1)c1cc(C23CC4CC(CC(C4)C2)C3)c(O)cc1O` are within 1.5-fold of each other in IC50: 1.1 µM for the first, 1.23 µM for the second.

Compared with `COc1ccc(CNC(=O)c2cc(C34CC5CC(CC(C5)C3)C4)c(O)cc2O)c(O)c1`, `O=C(NCc1ccc(O)cc1O)c1cc(C23CC4CC(CC(C4)C2)C3)c(O)cc1O` is 4.8-fold lower in IC50: 5.71 µM for the first, 1.2 µM for the second. The second is the more potent here.

Going from `COc1ccc(C(=O)NCc2ccc(O)c(O)c2)cc1` to `COc1ccc(C(=O)NCCc2ccc(O)c(O)c2)cc1`, the IC50 rises from 10 µM to 23 µM (2.3-fold). The first is the more potent here.

First: COc1ccc(C(=O)NCc2ccc(O)cc2O)cc1C12CC3CC(CC(C3)C1)C2
Second: O=C(NCc1ccc(O)cc1O)c1ccc(O)c(C23CC4CC(CC(C4)C2)C3)c1
The IC50 of the first is 1.6-fold higher: 1.4 µM for the first, 0.899 µM for the second.

`COc1cc(O)c(C(=O)NCc2ccc(O)c(O)c2)cc1C12CC3CC(CC(C3)C1)C2` showed an IC50 of 1.29 µM.
